The source made the active and inactive calls. No cut-off for these calls is given here.
Key:
MCF7 [1] = experiment: Cytotoxicity against human MCF7 cells after 72 hrs by MTT assay; assay type: functional, cell-based; conditions: MCF7, 72 h
Procedure, shortened: (§1)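 Cells seeded at 4 × 10^3 per well, adhered overnight, then exposed continuously for 72 h. Media refreshed, MTT added to 0.3 mg/mL final, 4 h at 37 °C. Formazan dissolved in DMSO and read at 570 nm. IC50 taken from log concentration vs % nonviable cells; triplicate wells. Rho θ lines grown with 50 μg/mL uridine.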

MDA-MB-435 [2] = experiment: Ratio of IC50 for mitochondrial DNA-deficient human MDA-MB-435 rho theta-W02 cells to IC50 for wild type human MDA-MB-435 cells; assay type: functional
[3] = Cytotoxicity against human BxPC3 cells after 72 hrs by MTT assay; assay type: functional, cell-based; conditions: BXPC-3, 72 h; procedure, shortened: as §1
MDA-MB-435 [4] = experiment: Cytotoxicity against mitochondrial DNA-deficient human MDA-MB-435 rho theta-W02 cells after 72 hrs by MTT assay; assay type: functional, cell-based; conditions: MDA-MB-435, 72 h; procedure, shortened: as §1
SK-BR-3 = experiment: Sensitivity ratio of chlorambucil IC50 to compound IC50 for human SKBR3 cells; assay type: functional
[5] = Antitumor activity against human MIAPaCa2 cells xenografted in athymic nude mouse assessed as inhibition of tumor growth at 10 mg/kg, ip administered 5 times a week for 36 days; assay type: functional; conditions: MIA PaCa-2, ip, 864 h, route intraperitoneal, read-out: TGI
Procedure, shortened: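 Established subcutaneous xenografts (2 × 10^6 cells in 1:1 matrigel–basal DMEM, right rear flank) in 4−6 week old mice; randomized at ~100 mm3, n = 6 per group. Dosed ip 10 mg/kg five times weekly; DMSO stock diluted in saline or sesame oil. Caliper volume V = d2 × D/2. Unpaired Student's t-test vs vehicle at day 36.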

[6] = Cell cycle arrest in human MIAPaCa2 cells assessed as accumulation at G2/M phase at 2 uM after 24 to 48 hrs by flow cytometry; assay type: functional, cell-based; conditions: MIA PaCa-2
Procedure, shortened: (§2)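 Cells in 6-well dishes exposed to 2 or 20 μM for 0−72 h, trypsinized, PBS-washed, fixed and permeabilized in 70% ethanol. Stained with 10 μg/mL propidium iodide plus 100 μg/mL RNase A. DNA content read by flow cytometry with 488 nm excitation and 575/26 nm bandpass.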

MDA-MB-468 [7] = experiment: Induction of nuclear DNA damage in human MDA-MB-468 cells assessed as increase in gammaH2A.X expression at 2 uM by Western blotting analysis; assay type: functional, cell-based; conditions: TDE = time-dependent effect
MDA-MB-231 [8] = experiment: Cytotoxicity against wild type human MDA-MB-231 cells after 72 hrs by MTT assay; assay type: functional, cell-based; conditions: MDA-MB-231, 72 h; procedure, shortened: as §1
MDA-MB-468 [9] = experiment: Induction of nuclear DNA damage in human MDA-MB-468 cells assessed as increase in gammaH2A.X expression after 5 to 24 hrs by Western blotting analysis; assay type: functional, cell-based
BT-549 [10] = experiment: Cytotoxicity against human BT549 cells after 72 hrs by MTT assay; assay type: functional, cell-based; conditions: BT-549, 72 h; procedure, shortened: as §1
MIA PaCa-2 [11] = experiment: Induction of nuclear DNA damage in human MIAPaCa2 cells assessed as increase in gammaH2A.X expression at 2 uM by Western blotting analysis; assay type: functional, cell-based; conditions: TDE = time-dependent effect
MCF7 [12] = experiment: Sensitivity ratio of chlorambucil IC50 to compound IC50 for human MCF7 cells; assay type: functional
BT-474 [13] = experiment: Sensitivity ratio of chlorambucil IC50 to compound IC50 for human BT474 cells; assay type: functional
MDA-MB-435 [14] = experiment: Ratio of IC50 for mitochondrial DNA-deficient human MDA-MB-435 rho theta-W01 cells to IC50 for wild type human MDA-MB-435 cells; assay type: functional
[15] = Cytotoxicity against human Hs578T cells after 72 hrs by MTT assay; assay type: functional, cell-based; conditions: Hs-578T; procedure, shortened: as §1
CAMA-1 = experiment: Sensitivity ratio of chlorambucil IC50 to compound IC50 for human CAMA1 cells; assay type: functional
[16] = Drug uptake in cytoplasm of human MIAPaCa2 cells at 10 uM after 18 hrs using […] staining by laser-scanning confocal microscopy; assay type: ADME, cell-based; conditions: mia paca-2, 18 h
Procedure, shortened: (§3)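 Cells on glass coverslips, adhered overnight, exposed 18 h at 10 μM. Fixed in 3.7% formaldehyde 15 min at RT, permeabilized in ice-cold acetone 5 min at −20 °C, blocked in 1% BSA/PBS. Anti-TPP antisera and anti-complex I antibody (1:1000) overnight at 4 °C, then Cy5/Cy3 secondaries (1:200) 2 h. Imaged by scanning confocal microscopy.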

[17] = Drug uptake in nucleus of human MIAPaCa2 cells at 10 uM after 18 hrs using […] staining by laser-scanning confocal microscopy; assay type: ADME, cell-based; conditions: mia paca-2, 18 h; procedure, shortened: as §3
MDA-MB-435 [18] = experiment: Cytotoxicity against wild type human MDA-MB-435 cells after 72 hrs by MTT assay; assay type: functional, cell-based; conditions: MDA-MB-435, 72 h; procedure, shortened: as §1
MDA-MB-468 [19] = experiment: Cytotoxicity against human MDA-MB-468 cells after 72 hrs by MTT assay in presence of NAC; assay type: functional, cell-based; conditions: MDA-MB-468, 72 h
MDA-MB-468 [20] = experiment: Sensitivity ratio of chlorambucil IC50 to compound IC50 for human MDA-MB-468 cells; assay type: functional
MDA-MB-231 [21] = experiment: Sensitivity ratio of chlorambucil IC50 to compound IC50 for human MDA-MB-231 cells; assay type: functional
MIA PaCa-2 [22] = experiment: Induction of nuclear DNA damage in human MIAPaCa2 cells assessed as increase in gammaH2A.X expression after 24 hrs by Western blotting analysis in presence of NAC relative to control; assay type: functional
MIA PaCa-2 [23] = experiment: Induction of nuclear DNA damage in human MIAPaCa2 cells assessed as increase in gammaH2A.X expression after 24 hrs by Western blotting analysis relative to control; assay type: functional
BXPC-3 = experiment: Sensitivity ratio of chlorambucil IC50 to compound IC50 for human BxPC3 cells; assay type: functional
MDA-MB-468 [24] = experiment: Cytotoxicity against human MDA-MB-468 cells after 72 hrs by MTT assay; assay type: functional, cell-based; conditions: MDA-MB-468, 72 h; procedure, shortened: as §1
[25] = Cell cycle arrest in human MIAPaCa2 cells assessed as accumulation at S phase at 2 uM after 24 hrs by flow cytometry; assay type: functional, cell-based; conditions: MIA PaCa-2; procedure, shortened: as §2
MIA PaCa-2 [26] = experiment: Induction of nuclear DNA damage in human MIAPaCa2 cells assessed as increase in gammaH2A.X expression after 5 to 24 hrs by Western blotting analysis; assay type: functional, cell-based
[27] = Cytotoxicity against human CAMA1 cells after 72 hrs by MTT assay; assay type: functional, cell-based; conditions: CAMA-1, 72 h; procedure, shortened: as §1
[28] = Drug uptake in mitochondria of human MIAPaCa2 cells at 10 uM after 18 hrs using […] staining by laser-scanning confocal microscopy; assay type: ADME; conditions: mia paca-2, 18 h; procedure, shortened: as §3
[29] = Cell cycle arrest in human MIAPaCa2 cells assessed as increase of […] cells at 2 uM after 24 to 72 hrs by flow cytometry; assay type: functional, cell-based; conditions: MIA PaCa-2; procedure, shortened: as §2
BT-474 [30] = experiment: Cytotoxicity against human BT474 cells after 72 hrs by MTT assay; assay type: functional, cell-based; conditions: BT-474, 72 h
[31] = Cytotoxicity against human MIAPaCa2 cells after 72 hrs by MTT assay; assay type: functional, cell-based; conditions: MIA PaCa-2, 72 h; procedure, shortened: as §1
MDA-MB-435 [32] = experiment: Cytotoxicity against mitochondrial DNA-deficient human MDA-MB-435 rho theta-W01 cells after 72 hrs by MTT assay; assay type: functional, cell-based; conditions: MDA-MB-435, 72 h; procedure, shortened: as §1
MDA-MB-231 [33] = experiment: Ratio of IC50 for mitochondrial DNA-deficient human MDA-MB-231 rho theta-W02 cells to IC50 for wild type human […]; assay type: functional
MIA PaCa-2 [34] = experiment: Sensitivity ratio of chlorambucil IC50 to compound IC50 for human MIAPaCa2 cells; assay type: functional
MDA-MB-231 [35] = experiment: Cytotoxicity against mitochondrial DNA-deficient human MDA-MB-231 rho theta-W02 cells after 72 hrs by MTT assay; assay type: functional, cell-based; conditions: MDA-MB-231, 72 h; procedure, shortened: as §1
Hs-578T = experiment: Sensitivity ratio of chlorambucil IC50 to compound IC50 for human Hs 578T cells; assay type: functional
[36] = Cytotoxicity against human SKBR3 cells after 72 hrs by MTT assay; assay type: functional, cell-based; conditions: SK-BR-3, 72 h; procedure, shortened: as §1
BT-549 [37] = experiment: Sensitivity ratio of chlorambucil IC50 to compound IC50 for human BT549 cells; assay type: functional
MDA-MB-435 [38] = experiment: Sensitivity ratio of chlorambucil IC50 to compound IC50 for wild type human MDA-MB-435 cells; assay type: functional
MDA-MB-468 [39] = experiment: Induction of nuclear DNA damage in human MDA-MB-468 cells assessed as increase in gammaH2A.X expression at 20 uM by Western blotting analysis; assay type: functional, cell-based; conditions: TDE = time-dependent effect
[40] = Cell cycle arrest in human MIAPaCa2 cells assessed as increase of […] cells at 20 uM after 24 to 72 hrs by flow cytometry; assay type: functional, cell-based; conditions: MIA PaCa-2; procedure, shortened: as §2
[41] = Cell cycle arrest in human MIAPaCa2 cells assessed as accumulation at G2/M phase at 20 uM after 24 to 48 hrs by flow cytometry; assay type: functional, cell-based; conditions: MIA PaCa-2; procedure, shortened: as §2
MIA PaCa-2 [42] = experiment: Induction of nuclear DNA damage in human MIAPaCa2 cells assessed as increase in gammaH2A.X expression at 75 uM by Western blotting analysis; assay type: functional, cell-based; conditions: TDE = time-dependent effect

## CCCC[P+](CCCC)(CCCC)CCCNC(=O)CCCc1ccc(N(CCCl)CCCl)cc1
MCF7 [1]
  IC50: 35 µM

## O=C(CCCc1ccc(N(CCCl)CCCl)cc1)NCCC[P+](c1ccccc1)(c1ccccc1)c1ccccc1.O=C([O-])C(F)(F)F
MDA-MB-435 [2]
  Ratio IC50: 11.7
[3]
  IC50: 2.5 µM
MDA-MB-435 [4]
  IC50: 35 µM
SK-BR-3
  Ratio IC50: 43.4
[5]
  inhibition in vivo at 10 mg/kg: 45%
[6]
  Activity: Active
MDA-MB-468 [7]
  Activity: tde
MDA-MB-231 [8]
  IC50: 9.5 µM
MDA-MB-468 [9]
  Activity: Dose-dependent effect
BT-549 [10]
  IC50: 7.3 µM
MIA PaCa-2 [11]
  Activity: tde
MCF7 [12]
  Ratio IC50: 7.7
BT-474 [13]
  Ratio IC50: 36.5
MDA-MB-435 [14]
  Ratio IC50: 5
[15]
  IC50: 11.4 µM
CAMA-1
  Ratio IC50: 79.9
[16]
  Drug uptake: Active
[17]
  Drug uptake: Not Active
MDA-MB-435 [18]
  IC50: 3 µM
MDA-MB-468 [19]
  IC50: 0.6 µM
MDA-MB-468 [20]
  Ratio IC50: 25.8
MDA-MB-231 [21]
  Ratio IC50: 54.8
MIA PaCa-2 [22]
  fold change (FC): 1.2
MIA PaCa-2 [23]
  fold change (FC): 2.9
BXPC-3
  Ratio IC50: >40
MDA-MB-468 [24]
  IC50: 1.7 µM
[25]
  Activity: Active
MIA PaCa-2 [26]
  Activity: Dose-dependent effect
[27]
  IC50: 2.4 µM
[28]
  Drug uptake: Active
[29]
  Activity: Active
BT-474 [30]
  IC50: 6.5 µM
[31]
  IC50: 1.6 µM
MDA-MB-435 [32]
  IC50: 15 µM
MDA-MB-231 [33]
  Ratio IC50: >2.1
MIA PaCa-2 [34]
  Ratio IC50: >40
MDA-MB-231 [35]
  IC50: > 20 µM
Hs-578T
  Ratio IC50: 14.3
[36]
  IC50: 5.7 µM
BT-549 [37]
  Ratio IC50: 27.4
MDA-MB-435 [38]
  Ratio IC50: 50

## O=C(CCCc1ccc(N(CCCl)CCCl)cc1)NCCC[P+](C1CCCCC1)(C1CCCCC1)C1CCCCC1
MCF7 [1]
  IC50: 40 µM

## O=C(O)CCCc1ccc(N(CCCl)CCCl)cc1 [CHLORAMBUCIL]
[3]
  IC50: > 100 µM
MDA-MB-435 [4]
  IC50: > 200 µM
[5]
  inhibition in vivo at 10 mg/kg: 61.5%
MDA-MB-468 [39]
  Activity: tde
MDA-MB-231 [8]
  IC50: > 200 µM
BT-549 [10]
  IC50: > 200 µM
MCF7 [1]
  IC50: 73.3 µM
[15]
  IC50: 162 µM
MDA-MB-435 [18]
  IC50: 150 µM
[40]
  Activity: Active
MDA-MB-468 [19]
  IC50: 67.5 µM
MIA PaCa-2 [22]
  fold change (FC): 2.6
MIA PaCa-2 [23]
  fold change (FC): 2.5
[41]
  Activity: Active
MDA-MB-468 [24]
  IC50: 43.8 µM
[27]
  IC50: 192 µM
BT-474 [30]
  IC50: 238 µM
[31]
  IC50: 78.3 µM
MIA PaCa-2 [42]
  Activity: tde
MDA-MB-435 [32]
  IC50: > 200 µM
MDA-MB-231 [35]
  IC50: > 200 µM
[36]
  IC50: 248 µM

## O=C(CCCc1ccc(N(CCO)CCO)cc1)NCCC[P+](c1ccccc1)(c1ccccc1)c1ccccc1
MCF7 [1]
  IC50: 80 µM

Reference: ChEMBL document CHEMBL3091379, “A selective mitochondrial-targeted chlorambucil with remarkable cytotoxicity in breast and pancreatic cancers” (J Med Chem, 2013)
